{"source": "paper PMC4817271", "about": "(Journal of medicinal chemistry, 2015)", "key": {"[1]": {"test": "Mouse IP tissue distribution with P-gp inhibitor 109 pretreatment", "type": "in vivo", "summary_of_the_method": "(§1)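 Mice were pretreated with the P-gp inhibitor elacridar at 20 mg/kg 1 h before the test compound. Test compound was given ip at 30 mg/kg as a fine homogeneous suspension in 10% Tween-80 in water (n=2). Brain and plasma were sampled 15 min after dosing. Kp = total brain/total plasma; Kp,uu = (brain fu × total brain)/(plasma fu × total plasma).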"}, "P-gp": {"test_system": "P-gp", "test": "Mouse IP tissue distribution with P-gp inhibitor 109 pretreatment", "type": "in vivo", "details": "mouse, brain, ip, with 109 (elacridar), 20 mg/kg, dosed 1 h before compound 58", "summary_of_the_method": "as §1"}, "human M1": {"molecular_target": "T1, human M1 (Homo sapiens, UniProt P11229)", "T1 sequence (P11229 1-460)": "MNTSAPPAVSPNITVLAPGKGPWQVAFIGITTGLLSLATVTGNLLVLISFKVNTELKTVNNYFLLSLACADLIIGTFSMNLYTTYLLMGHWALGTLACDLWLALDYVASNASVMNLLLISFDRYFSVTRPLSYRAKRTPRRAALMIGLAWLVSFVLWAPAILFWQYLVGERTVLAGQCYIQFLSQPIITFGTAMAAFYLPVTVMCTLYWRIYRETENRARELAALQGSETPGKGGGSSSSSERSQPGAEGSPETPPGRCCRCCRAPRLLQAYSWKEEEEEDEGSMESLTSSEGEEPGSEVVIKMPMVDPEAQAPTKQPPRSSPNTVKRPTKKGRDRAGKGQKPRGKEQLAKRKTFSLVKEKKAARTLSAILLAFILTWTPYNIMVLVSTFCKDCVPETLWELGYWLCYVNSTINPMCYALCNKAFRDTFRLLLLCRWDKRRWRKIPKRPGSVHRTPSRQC", "test": "Human M1 functional assay", "type": "cell-based", "details": "up to the highest concentration tested (30 μM)"}, "[2]": {"test": "Protein binding in mouse brain homogenates", "type": "in vitro ADME", "details": "brain homogenate"}, "[3]": {"test": "Mouse plasma protein binding", "type": "in vitro ADME"}, "[4]": {"test": "Protein binding in rat brain homogenates", "type": "in vitro ADME", "details": "brain homogenate"}, "[5]": {"test": "Rat iv cassette PK tissue distribution", "type": "in vivo", "details": "0.2 mg/kg", "summary_of_the_method": "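Cassette dosing in rats: iv at 0.2 mg/kg per compound, as a solution in 8% EtOH, 30% PEG 400 and 62% DMSO (2 mg/mL total), n=2. Single time point brain and plasma sampling at 15 min after dose. Kp = total brain/total plasma; Kp,uu = (brain fu × total brain)/(plasma fu × total plasma).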"}, "[6]": {"test": "Mouse IP tissue distribution", "type": "in vivo", "summary_of_the_method": "(§2)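 Single time point tissue distribution in mice or rats (n=2). Test compound was given ip at 30 mg/kg as a fine homogeneous suspension in 10% Tween-80 in water. Brain and plasma concentrations were taken 15 min after dosing. Kp = total brain/total plasma; Kp,uu = unbound brain (brain fu × total brain)/unbound plasma (plasma fu × total plasma).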"}, "[7]": {"test_system": "panel of 68 clinically relevant GPCRs, ion channels, kinases, and transporters", "test": "Radioligand binding assay panel", "details": "10 μM; significant = more than 50% inhibition of radioligand binding"}, "rat mGlu2": {"molecular_target": "rat mGlu2 (Rattus norvegicus, UniProt P31421)", "sequence (P31421 19-872)": "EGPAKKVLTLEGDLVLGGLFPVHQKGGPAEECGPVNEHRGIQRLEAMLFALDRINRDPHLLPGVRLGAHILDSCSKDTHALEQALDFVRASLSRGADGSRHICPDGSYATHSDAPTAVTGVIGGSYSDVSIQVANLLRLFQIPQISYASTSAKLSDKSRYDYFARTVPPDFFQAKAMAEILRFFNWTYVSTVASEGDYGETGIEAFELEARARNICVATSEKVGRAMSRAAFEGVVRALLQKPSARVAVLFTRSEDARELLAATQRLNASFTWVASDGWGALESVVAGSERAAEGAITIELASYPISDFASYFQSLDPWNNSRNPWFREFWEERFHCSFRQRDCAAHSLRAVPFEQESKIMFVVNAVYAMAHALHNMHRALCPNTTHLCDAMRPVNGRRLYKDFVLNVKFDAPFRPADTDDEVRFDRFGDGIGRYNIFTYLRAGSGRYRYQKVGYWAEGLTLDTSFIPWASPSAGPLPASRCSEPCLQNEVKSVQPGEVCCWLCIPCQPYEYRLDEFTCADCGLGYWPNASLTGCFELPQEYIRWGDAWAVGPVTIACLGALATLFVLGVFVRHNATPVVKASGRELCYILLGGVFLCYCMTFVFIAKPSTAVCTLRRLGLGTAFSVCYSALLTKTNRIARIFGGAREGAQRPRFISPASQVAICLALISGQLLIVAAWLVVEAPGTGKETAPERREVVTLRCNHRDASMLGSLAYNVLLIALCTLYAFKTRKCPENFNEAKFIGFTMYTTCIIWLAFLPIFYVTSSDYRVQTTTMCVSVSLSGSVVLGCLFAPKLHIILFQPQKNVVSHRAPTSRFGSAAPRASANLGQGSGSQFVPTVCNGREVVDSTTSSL", "test": "Calcium mobilization mGlu2 assay", "type": "cell-based", "details": "for IC50: average of n ≥ 3", "summary_of_the_method": "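Fluorescence calcium-mobilization read-out in a cell line stably co-expressing rat mGlu2 and the promiscuous G-protein Gα15. Test compound was applied up to 30 μM, and NAM activity was measured as inhibition of the glutamate response. Values are the average of n=3. LLE = pIC50 − cLogP, with cLogP calculated by software.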"}, "[8]": {"test": "Rat IP tissue distribution", "type": "in vivo", "summary_of_the_method": "as §2"}, "[9]": {"test_system": "other members of the mGlu family", "test": "Fold-shift selectivity experiments versus other mGlus", "type": "cell-based", "details": "effect of 10 μM compound on orthosteric agonist CRC"}, "[10]": {"test": "Rat plasma protein binding", "type": "in vitro ADME"}, "[11]": {"test": "Intrinsic clearance in rat liver microsomes, predicted hepatic clearance", "type": "in vitro ADME", "summary_of_the_method": "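Test compound was incubated with rat liver microsomes to give intrinsic clearance (CLint), which was converted to predicted hepatic clearance. Compounds were binned against hepatic blood flow: low (<1/3), moderate (1/3 to 2/3) or high (>2/3).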"}, "Rat IV PK": {"test": "Rat IV PK", "type": "in vivo", "summary_of_the_method": "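Rats received test compound iv at 0.2 mg/kg as a solution in 9% EtOH, 38% PEG 400 and 53% DMSO (1 mg/mL dosing solution), n=2. Plasma time course gave half-life, plasma clearance and volume of distribution at steady state.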"}, "P-gp (MDR1)": {"molecular_target": "P-gp (MDR1) (Homo sapiens, UniProt P08183)", "sequence (P08183 whole entry)": "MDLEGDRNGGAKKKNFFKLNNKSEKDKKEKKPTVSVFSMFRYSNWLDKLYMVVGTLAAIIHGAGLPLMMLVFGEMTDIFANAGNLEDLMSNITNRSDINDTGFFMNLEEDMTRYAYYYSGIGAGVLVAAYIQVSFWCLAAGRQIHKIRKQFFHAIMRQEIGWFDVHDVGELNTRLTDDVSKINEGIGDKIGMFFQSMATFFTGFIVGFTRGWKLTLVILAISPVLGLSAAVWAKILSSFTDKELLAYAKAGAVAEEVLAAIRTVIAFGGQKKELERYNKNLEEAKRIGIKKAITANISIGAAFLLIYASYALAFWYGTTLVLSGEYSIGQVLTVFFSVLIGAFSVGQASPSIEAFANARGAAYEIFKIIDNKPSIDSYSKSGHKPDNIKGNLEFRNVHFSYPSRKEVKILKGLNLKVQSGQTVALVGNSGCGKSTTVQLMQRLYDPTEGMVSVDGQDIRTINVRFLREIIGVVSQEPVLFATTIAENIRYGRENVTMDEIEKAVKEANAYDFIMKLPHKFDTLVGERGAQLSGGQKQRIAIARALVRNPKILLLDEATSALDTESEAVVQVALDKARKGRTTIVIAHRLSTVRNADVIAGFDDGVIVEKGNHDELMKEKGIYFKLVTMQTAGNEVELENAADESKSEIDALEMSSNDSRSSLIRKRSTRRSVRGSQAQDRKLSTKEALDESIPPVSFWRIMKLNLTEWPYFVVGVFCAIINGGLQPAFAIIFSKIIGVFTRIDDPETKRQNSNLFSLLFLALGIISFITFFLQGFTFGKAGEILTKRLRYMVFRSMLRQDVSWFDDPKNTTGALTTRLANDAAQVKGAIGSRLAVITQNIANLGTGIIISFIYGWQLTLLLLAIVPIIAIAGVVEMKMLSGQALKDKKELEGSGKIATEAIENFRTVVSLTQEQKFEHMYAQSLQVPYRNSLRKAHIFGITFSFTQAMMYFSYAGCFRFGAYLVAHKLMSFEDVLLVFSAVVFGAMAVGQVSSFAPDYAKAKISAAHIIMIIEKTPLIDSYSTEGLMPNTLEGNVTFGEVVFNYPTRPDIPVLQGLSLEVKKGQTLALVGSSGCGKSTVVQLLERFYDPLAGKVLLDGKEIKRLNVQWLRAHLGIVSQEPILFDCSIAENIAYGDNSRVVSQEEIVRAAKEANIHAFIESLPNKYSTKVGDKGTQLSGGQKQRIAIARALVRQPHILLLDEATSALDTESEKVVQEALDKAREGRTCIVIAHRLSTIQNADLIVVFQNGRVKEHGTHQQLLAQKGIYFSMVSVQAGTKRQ", "test": "Permeability in MDR1-MDCK cells", "type": "in vitro ADME", "details": "dog (MDCK cells), human MDR1 expressed"}, "[12]": {"details": "mouse ip 30 mg/kg, 15 min after dose, 109 dosed 1 h prior at 20 mg/kg"}, "[13]": {"details": "mouse ip 30 mg/kg, 15 min after dose"}, "[14]": {"details": "rat ip 30 mg/kg, 15 min after dose"}}}
{"compound": "C[C@@H]1CN(Cc2ccc3c(c2)c(=O)c(C(N)=O)cn3-c2ccc(F)cc2)C[C@H](C)O1", "note": "[Compound 58, 6-((cis-2,6-Dimethylmorpholino)methyl)-1-(4-fluorophenyl)-4-oxo-1,4-dihydroquinoline-3-carboxamide]", "values": [{"measurement": "unbound brain exposure relative to mGlu2 IC50", "setting": "[1]; 30 mg/kg ip with P-gp inhibitor pretreatment", "result": "more than 5 fold"}, {"measurement": "increase of exposure in the brain after pretreatment with 109 (elacridar)", "setting": "[1]; mouse ip 30 mg/kg", "result": "more than 6 fold"}, {"measurement": "brain concentration", "setting": "[1]; [12]", "result": 4580, "unit": "nm"}, {"measurement": "plasma concentration", "setting": "[1]; [12]", "result": 2160, "unit": "nm"}, {"measurement": "Kp at 15 min", "setting": "P-gp", "result": 2.1}, {"measurement": "Kp uu at 15 min", "setting": "P-gp", "result": 1.7}, {"measurement": "human M1 activity", "setting": "human M1", "result": "no activity"}, {"measurement": "fraction unbound", "setting": "[2]", "result": 0.257}, {"measurement": "fraction unbound", "setting": "[3]", "result": 0.315}, {"measurement": "fraction unbound", "setting": "[4]", "result": 0.191}, {"measurement": "fraction unbound", "setting": "[4]; mouse", "result": "0.25 to 0.3"}, {"measurement": "Kp at 0.25 h", "setting": "[5]; brain", "result": 0.32}, {"measurement": "Kp uu at 0.25 h", "setting": "[5]; brain", "result": 0.23}, {"measurement": "concentration at 15 min", "setting": "[5]; brain", "result": 18, "unit": "nM"}, {"measurement": "concentration at 15 min", "setting": "[5]; plasma", "result": 56.9, "unit": "nM"}, {"measurement": "brain concentration", "setting": "[6]; [13]", "result": 716, "unit": "nm"}, {"measurement": "plasma concentration", "setting": "[6]; [13]", "result": 1820, "unit": "nm"}, {"measurement": "Kp at 0.25 h", "setting": "[6]; mouse, brain, ip, 30 mg/kg", "result": 0.39}, {"measurement": "Kp uu at 0.25 h", "setting": "[6]; mouse, brain, ip, 30 mg/kg", "result": 0.32}, {"measurement": "concentration at 15 min", "setting": "[6]; mouse, brain, ip, 30 mg/kg, brain concentration, mouse ip 30 mg/kg", "result": 716, "unit": "nM"}, {"measurement": "concentration at 15 min", "setting": "[6]; mouse, brain, ip, 30 mg/kg, unbound brain concentration, mouse ip 30 mg/kg", "result": 184, "unit": "nM"}, {"measurement": "ancillary pharmacology, radioligand binding panel responses", "setting": "[7]", "result": "no significant responses"}, {"measurement": "LLE", "setting": "rat mGlu2; LLE = pIC50 – cLogP", "result": 3.59}, {"measurement": "% Glu max ± SEM", "setting": "rat mGlu2; amplitude of response in presence of 30 μM test compound as percentage of maximal response (100 μM glutamate)", "result": "1.48 ± 0.29", "unit": "%"}, {"measurement": "IC50", "setting": "rat mGlu2; mGlu2 IC50, calcium mobilization", "result": 207, "unit": "nM"}, {"measurement": "IC50", "setting": "rat mGlu2; mGlu2 pIC50 ± SEM, calcium mobilization", "result": 204, "unit": "nM"}, {"measurement": "brain concentration", "setting": "[8]; [14]", "result": 760, "unit": "nM"}, {"measurement": "plasma concentration", "setting": "[8]; [14]", "result": 3900, "unit": "nM"}, {"measurement": "Kp at 0.25 h", "setting": "[8]; rat, brain, ip, 30 mg/kg", "result": 0.2}, {"measurement": "Kp uu at 0.25 h", "setting": "[8]; rat, brain, ip, 30 mg/kg", "result": 0.12}, {"measurement": "concentration at 15 min", "setting": "[8]; rat, brain, ip, 30 mg/kg, unbound brain concentration, rat ip 30 mg/kg", "result": 145, "unit": "nM"}, {"measurement": "activity at the other mGlus", "setting": "[9]", "result": "no activity"}, {"measurement": "unbound in rat plasma", "setting": "[10]", "result": "approximately 30%"}, {"measurement": "fraction unbound", "setting": "[10]; rat, plasma", "result": 0.306}, {"measurement": "predicted hepatic clearance group", "setting": "[11]; binned from CLint in rat liver microsomes", "result": "low–moderate"}, {"measurement": "rat CLhep", "setting": "[11]; predicted hepatic clearance based on CLint in rat liver microsomes", "result": 24.5, "unit": "mL/min/kg"}, {"measurement": "clearance in vivo", "setting": "Rat IV PK; rat iv time course study", "result": "high clearance"}, {"measurement": "Vd", "setting": "Rat IV PK; rat, plasma, iv, 0.2 mg/kg", "result": 13.3, "unit": "L/kg"}, {"measurement": "clearance", "setting": "Rat IV PK; rat, plasma, iv, 0.2 mg/kg", "result": 75.8, "unit": "mL/min/kg"}, {"measurement": "half-life", "setting": "Rat IV PK; rat, plasma, iv, 0.2 mg/kg, half-life, rat iv time course study", "result": "~2", "unit": "h"}, {"measurement": "half-life", "setting": "Rat IV PK; rat, plasma, iv, 0.2 mg/kg, t1/2, rat iv 0.2 mg/kg", "result": 2.35, "unit": "h"}, {"measurement": "Papp A→B", "setting": "P-gp (MDR1)", "result": 1.54, "unit": "×10⁻⁶ cm/s"}, {"measurement": "Papp B→A", "setting": "P-gp (MDR1)", "result": 79.7, "unit": "×10⁻⁶ cm/s"}, {"measurement": "efflux ratio", "setting": "P-gp (MDR1)", "result": 52}]}
